For assay [1], the system named is HepG-2 cells. As to the kind of experiment: FITC-annexin V / PI staining for apoptosis. Format: cell-based, human. Conditions: HepG-2, at IC50, 24 h.
Assay [2] deals with HepG-2 cells. Briefly: Cytotoxicity, Sulforhodamine-B. Particulars: Homo sapiens. Type of assay: cell-based, human.
Another assay relates to caspase-3. As to the kind of experiment: ELISA immunoassay of active caspase-3 level in HepG-2 cells. Particulars: HepG-2, at IC50, 24 h. Format: cell-based, human.
For another assay, the target named is β-tubulin (Homo sapiens, UniProt P07437). As to the kind of experiment: β-tubulin polymerization inhibition assay. Type of assay: cell-based.
Sequence of β-tubulin (P07437 whole entry): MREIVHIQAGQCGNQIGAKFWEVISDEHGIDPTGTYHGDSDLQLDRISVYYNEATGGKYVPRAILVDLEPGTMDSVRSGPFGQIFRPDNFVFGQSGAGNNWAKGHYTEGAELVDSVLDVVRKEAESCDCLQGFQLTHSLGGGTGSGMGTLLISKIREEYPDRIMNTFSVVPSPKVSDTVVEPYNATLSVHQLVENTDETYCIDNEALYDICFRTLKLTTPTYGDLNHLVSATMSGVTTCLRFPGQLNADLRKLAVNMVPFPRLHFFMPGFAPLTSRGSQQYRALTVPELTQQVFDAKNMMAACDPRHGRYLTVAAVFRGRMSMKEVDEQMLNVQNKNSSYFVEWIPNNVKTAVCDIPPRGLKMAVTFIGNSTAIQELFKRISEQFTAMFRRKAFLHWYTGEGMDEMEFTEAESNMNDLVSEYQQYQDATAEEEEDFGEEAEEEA
Sequence of β-tubulin (P68363 whole entry partner): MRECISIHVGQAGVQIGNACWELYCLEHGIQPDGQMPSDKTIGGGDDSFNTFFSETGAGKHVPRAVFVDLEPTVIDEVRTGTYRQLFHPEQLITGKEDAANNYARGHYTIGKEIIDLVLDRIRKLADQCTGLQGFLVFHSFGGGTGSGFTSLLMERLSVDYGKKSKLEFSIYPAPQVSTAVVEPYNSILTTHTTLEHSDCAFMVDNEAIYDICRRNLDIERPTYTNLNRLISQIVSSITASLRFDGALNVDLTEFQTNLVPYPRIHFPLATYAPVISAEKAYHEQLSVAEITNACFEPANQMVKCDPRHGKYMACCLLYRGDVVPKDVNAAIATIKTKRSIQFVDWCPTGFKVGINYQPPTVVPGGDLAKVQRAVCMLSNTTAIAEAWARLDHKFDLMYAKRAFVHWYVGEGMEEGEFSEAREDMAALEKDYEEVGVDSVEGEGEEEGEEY
A further assay relates to HCT-116 cells. As to the kind of experiment: Cytotoxicity, Sulforhodamine-B. Format: cell-based. Conditions: Homo sapiens, HCT-116, 48 h, read-out: IC50 HCT-116. The essentials: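 SRB viability: cells seeded at 5 × 10^4–10^5/well and left to attach 24 h. Test compound (DMSO, diluted in saline) at 0.001–100 µM for 48 h, four wells per concentration; vehicle-only controls. Fixed cold 50% TCA 1 h at 4 °C, stained 0.4% SRB in 1% acetic acid 30 min, dye solubilised in 10 mM tris base pH 10.5, OD 564 nm. Survival fraction = OD treated/OD control; IC50 from survival-concentration plot; repeated three times.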

The next assay has as its system p53. As to the kind of experiment: ELISA immunoassay of p53 level in HepG-2 cells. Conditions: HepG-2, at IC50, 24 h. Type of assay: cell-based, human. Background: In an ELISA, binding on a coated surface is turned into a signal by an enzyme label.
The test system of assay [3] is HepG-2 cells. As to the kind of experiment: DNA-flow cytometry cell cycle analysis. Type of assay: cell-based, human. Particulars: HepG-2, at IC50, 24 h. Summed up:
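HepG-2 cells exposed to test compound for 24 h, with an untreated control. Cells washed twice in ice-cold PBS, pelleted, fixed in ice-cold 70% ethanol, treated with 0.1 mg/mL RNase and stained with propidium iodide. DNA content measured by flow cytometry to give cell-cycle phase distribution. Fold change versus control; mean ± SEM, n = 4, one-way ANOVA with Tukey test.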

Another assay concerns Bax. As to the kind of experiment: ELISA immunoassay of Bax level in HepG-2 cells. Type of assay: cell-based, human. Particulars: HepG-2, at IC50, 24 h.
In a further assay the test system is caspase-7. As to the kind of experiment: ELISA immunoassay of active caspase-7 level in HepG-2 cells. Format: cell-based, human. Conditions: HepG-2, at IC50, 24 h.
For another assay, the system named is Bcl-2. As to the kind of experiment: ELISA immunoassay of Bcl-2 level in HepG-2 cells. Format: cell-based, human. Particulars: HepG-2, at IC50, 24 h.
The next assay deals with VEGFR-2 (Homo sapiens, UniProt P35968). Briefly: biochemical. Format: biochemical.
Sequence of VEGFR-2 (P35968 20-1356): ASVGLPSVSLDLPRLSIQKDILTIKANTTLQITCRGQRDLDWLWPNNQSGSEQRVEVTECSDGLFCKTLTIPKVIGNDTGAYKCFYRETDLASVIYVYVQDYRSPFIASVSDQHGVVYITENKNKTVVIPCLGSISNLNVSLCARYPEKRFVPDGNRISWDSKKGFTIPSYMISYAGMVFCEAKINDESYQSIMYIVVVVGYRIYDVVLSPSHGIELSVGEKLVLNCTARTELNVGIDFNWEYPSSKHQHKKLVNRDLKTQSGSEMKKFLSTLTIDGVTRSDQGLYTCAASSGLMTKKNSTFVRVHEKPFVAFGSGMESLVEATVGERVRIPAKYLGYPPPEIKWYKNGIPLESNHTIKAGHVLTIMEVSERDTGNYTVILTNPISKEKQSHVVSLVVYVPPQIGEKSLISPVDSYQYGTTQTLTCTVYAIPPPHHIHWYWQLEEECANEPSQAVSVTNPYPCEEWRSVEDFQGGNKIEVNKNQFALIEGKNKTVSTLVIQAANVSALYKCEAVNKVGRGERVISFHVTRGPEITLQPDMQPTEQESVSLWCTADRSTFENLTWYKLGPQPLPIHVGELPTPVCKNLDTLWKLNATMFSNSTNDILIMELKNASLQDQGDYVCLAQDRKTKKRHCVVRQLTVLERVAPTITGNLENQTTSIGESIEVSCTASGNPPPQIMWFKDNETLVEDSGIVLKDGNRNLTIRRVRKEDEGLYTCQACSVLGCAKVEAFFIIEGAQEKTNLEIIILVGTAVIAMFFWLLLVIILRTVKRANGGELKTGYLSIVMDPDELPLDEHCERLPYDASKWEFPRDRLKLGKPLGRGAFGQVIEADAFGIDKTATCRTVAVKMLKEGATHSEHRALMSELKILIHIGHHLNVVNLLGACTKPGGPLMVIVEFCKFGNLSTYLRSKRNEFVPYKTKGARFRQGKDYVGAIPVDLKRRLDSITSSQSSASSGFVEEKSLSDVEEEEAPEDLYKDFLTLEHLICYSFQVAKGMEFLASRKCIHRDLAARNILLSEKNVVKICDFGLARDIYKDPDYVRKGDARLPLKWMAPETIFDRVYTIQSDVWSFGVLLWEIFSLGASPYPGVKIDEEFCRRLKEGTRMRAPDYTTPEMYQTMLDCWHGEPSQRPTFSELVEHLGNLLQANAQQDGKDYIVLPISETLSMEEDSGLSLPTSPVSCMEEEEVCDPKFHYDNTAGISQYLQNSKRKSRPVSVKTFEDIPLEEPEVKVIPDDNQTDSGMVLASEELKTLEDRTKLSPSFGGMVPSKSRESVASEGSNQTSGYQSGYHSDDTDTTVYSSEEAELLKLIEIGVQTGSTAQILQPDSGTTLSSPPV

Where two headings read alike, the source gives them in different places.

For the compound `COc1ccc(NC(=O)c2c(Nc3ccccc3)sc(C(=O)NN=Cc3ccc(OC)c(O)c3)c2NC(C)=O)cc1` [Compound 21, 4-Acetamido-5-[2-(3-hydroxy-4-methoxybenzylidene) hydrazinocarbonyl]-N-(4-methoxyphenyl)-2-phenylaminothiophene-3-carboxamide], in the assay on HepG-2 cells [1], the “early apoptosis fold increase vs control” value was 6 fold. In addition, in the assay with HepG-2 cells [1], the “late apoptosis fold increase vs control” value was determined as 21 fold. In addition, in the assay on HepG-2 cells [1] (control 0.34%), the “late apoptotic cells percentage (Q2)” value is on record as 7.2%. The IC50 (usually the concentration needed to halve the response being measured) with HepG-2 cells [2] (HepG2, 48 h, read-out: IC50 HepG-2) came to 2610 ± 120 nM; with HepG-2 cells [2] (HepG2, read-out: HepG-2 IC50) it was 2610 nM; with HCT-116 cells, 4320 ± 110 nM; at VEGFR-2 it was 1290 ± 130 nM. Further, the “caspase-3 level, fold increase compared to the control” value in the assay on caspase-3 was 9.2 fold. Besides, the “%β-TUB polymerization inhibition” value on β-tubulin (at their IC50 values on HepG-2 cells) is recorded as 85.95 ± 0.21%. At β-tubulin (at their IC50 values, HepG-2 cells), the β-tubulin polymerization inhibition is recorded as 86%. For the same compound, in the assay on p53, the “p53 protein level, fold increase compared with the control” value is given as roughly 1.7 fold. Also, in the assay on HepG-2 cells [3], the “G2/M arrest, fold increase compared to the control” value is listed as roughly 1.9 fold. In the assay with HepG-2 cells [3] (control 0.10%), the “apoptotic sub-G1 cell population” value came out at 6.07%. In addition, in the assay with Bax, the “Bax level, fold increase compared to the control” value was 11.8 fold. Moreover, the “caspase-7 level, fold increase compared to the control” value with caspase-7 was 5.9 fold. Further, in the assay with Bcl-2, the “Bcl-2 level, fold decrease compared to the control” value was found to be 2.5 fold.

Source of the values: PMC6136361 (Journal of Enzyme Inhibition and Medicinal Chemistry, 2018).
